Shown are actives, neighbours in structure and some others; about 12% of the full set was active somewhere.
CHOP inh – CHOP inhibition in unfolded protein response. inhibition, % at 10 µM. CHO-K1 CHOP-promoter luciferase, tunicamycin-induced, 15-18 h. 220,000 tested, 3.8% active;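 active means compounds that reduced the stress-induced luciferase reporter signal by more than about 70% of percent inhibition, limit read from the data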
MT stabilize HCS – microtubule stabilization, imaging screen; HeLa tubulin immunostaining HCS, 24 h; share of cells brighter than vehicle mean+2SD; % tubulin-high responders, % at 10 µM; 200,000 tested, 0.83% active; AID 2205;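 active means plate Z-score above 3 for both tubulin-high and condensed-nucleus cell shares, with cell loss under 80%, at 10 µM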;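 further: anti alpha tubulin signal scored within the nucleus-defined area of each cell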
Lmaj promast – reduces viability of Leishmania major promastigotes; resazurin fluorescence viability; inhibition, % at 10 µM; 200,000 tested, 9% active; AID 1063; in the data active means inhibition above about 50%;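 further: promastigotes grown with compound for 44 hours at 28 °C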
Autophagy mod – modulators of autophagy; 190,000 tested, 0.98% active; calls only at 10 µM (by protocol); MEF GFP-LC3 puncta imaging; test concentration mostly 10 µM; AID 463193;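 active means percentage of spot-positive cells more than 3 SD above its plate mean, without a fluorescence outlier flag or 80% toxicity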
b-catenin transl – alters nuclear translocation of beta-catenin in HeLa cells; immunofluorescence imaging; nuclear translocation activity, % at 5 µM; 190,000 tested, 0.3% active; AID 1665;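 active means nuclear translocation activity above 50% at 5 µM, with a well cell count of 50 or more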;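 further: per-cell ratio of nuclear to cytoplasmic median beta-catenin stain intensity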
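Assay system: human HeLa cells, native beta-catenin; doses: 5 µM primary, 0.02–20 µM confirmation; incubation: compound treatment 24 h, 37°C, 5% CO2; technique: fluorescence imaging of beta-catenin antibody stain plus DAPI; measure: % activation, nuclear-to-cytoplasmic median beta-catenin signal ratio per cell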
Dynein cargo inh – blocks dynein driven cargo transport along microtubules; 220,000 tested, 0.47% active; 3617.4 mouse cells, GR-EGFP nuclear translocation imaging; test concentration mostly 20 µM; stimulated with dexamethasone, 1 µM; hits give low values; AID 1381; z-score, hits read low;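 active means plate z-score of nuclear minus cytoplasmic receptor signal below a set negative limit, without overly bright fluorescence or cell loss, cut at about -3.5 in these data, passing the limit was not always enough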;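 further: z-score of nuclear minus cytoplasmic ring GR-EGFP intensity difference per well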
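medium = tetracycline-free induction medium containing charcoal-stripped FBS | also added = 1.0 µM final dexamethasone stimulus | schedule = 48 h induction, 1 h compound, 30 min dex at 37 °C | technique = fixed, Hoechst-stained cells imaged at 10x for EGFP | measure = GR-EGFP nuclear translocation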
A number is an active result; – = inactive; · = no result given; + = active, no number.

SMILES	CHOP inh	MT stabilize HCS	Lmaj promast	Autophagy mod	b-catenin transl	Dynein cargo inh
COc1cc(NC(=O)c2cc3sccc3n2C)cc(OC)c1	75	–	–	–	–	–
CCOC(=O)C1=C(CSc2nc3ccccc3s2)NC(=O)NC1c1cccc([N+](=O)[O-])c1 (centres undefined)	78	–	–	–	–	–
C/C(=N\NC1=NCCN1)c1ccccc1	–	·	·	·	–	–
Cc1cc2c(C)nc(-c3ccccc3)nc2o1	–	–	–	–	·	–
CCOc1cc(CNc2ccc3cn[nH]c3c2)ccc1OC	–	–	79.0	–	·	–
COc1ccc(-c2nc3ccccc3n2Cc2ccc(C)cc2)cc1	–	–	82	–	–	–
C=CCSC1=N/C(=C/c2ccsc2)C(=O)N1c1ccccc1	–	–	–	–	–	–
COC(=O)c1cc(=O)n(-c2ccc(F)cc2)c(=Nc2ccc(F)cc2)s1	–	–	92	–	–	-4.2
O=C(NCCNC1CCC(c2ccccc2)CC1)c1cccs1 (centres undefined)	–	–	94.2	–	–	–
COc1ccc(S(=O)(=O)CCC(=O)Nc2cccc(OC)c2)cc1	–	–	–	–	–	–
O=C(O)c1ccccc1OCc1ccccc1Br	–	–	–	–	–	–
COc1ccc(S(=O)(=O)N2CCC(CN3C(=O)c4cccc5cccc(c45)C3=O)CC2)cc1	–	–	98.2	–	–	–
CC(C)(O)P(=O)(O)CCc1ccccc1	–	·	·	·	–	–
Cc1ccc(C(=O)c2cc(C)sc2NC(=O)CN2CCN(C(=O)c3ccco3)CC2)cc1	82	–	50	–	–	–
COc1ccc(NC(=O)C(c2ccccc2)N(C)C(=O)c2ccc(=O)[nH]c2)cc1 (centres undefined)	–	–	–	–	–	–
CC(C(=O)Nc1cccc(Br)c1)c1ccc([N+](=O)[O-])cc1 (centres undefined)	–	–	51	–	–	–
O=C(c1ccc(COc2ccccc2Br)o1)N1CCCCCC1	–	–	–	–	·	–
CCOC(=O)c1c(CSc2nc(C)cc(C)c2C#N)n(C)c2cc(Br)c(OC(C)=O)cc12	–	–	96	–	–	–
COc1ccc(OC)c(S(=O)(=O)Nc2cccc(F)c2)c1	–	–	96.8	–	–	–
CC(C)n1c(SCC(=O)N2c3ccccc3CCc3ccccc32)nc2c1c(=O)n(C)c(=O)n2C	·	–	–	–	·	–
CN(C)S(=O)(=O)c1cccc(NC(=O)COC(=O)/C=C/c2ccco2)c1	–	–	–	–	–	–
Cc1nccc2[nH]c(=O)c(C(=O)NC3CCCCC3C)cc12 (centres undefined)	–	–	99	–	–	–
CCOc1ccc(OCCCCNC(C)(C)C)cc1	–	–	98.1	–	–	–
COc1ccccc1Nc1nnc(SCC(=O)Nc2nc(-c3ccc(F)cc3)cs2)s1	–	–	–	–	–	–
Cc1cc(-c2nnc(CCC(=O)N3CCN(Cc4cccc(F)c4)CC3)o2)c(C)o1	–	–	–	–	–	–
O=c1[nH]c2ccc(S(=O)(=O)N3CCN(Cc4ccccc4)CC3)cc2[nH]c1=O	–	–	–	–	–	–
COc1cccc(CC2(CO)CCCN(Cc3ccc4c(c3)OCCO4)C2)c1 (centres undefined)	–	–	53	–	–	–
N#C/C(=C\c1ccco1)C(=O)Nn1cnnc1	–	–	–	–	–	–
CCCS(=O)(=O)N1CCN(CCCc2ccccc2)CC1	–	–	78.7	–	–	–
CCCc1nnc(SCC(=O)N2CCCC(C)C2)n1CC1CCCO1 (centres undefined)	–	–	–	–	–	–

Source: PubChem BioAssay
